Assay [1] can be described thus: bacterial growth inhibition with EDDHA chelator – absorbance 405 nm, dry powder, set 3, pyoverdine/PvdQ inhibitor project, dose response (AID 624020). As to conditions: P. aeruginosa growth + EDDHA, pyoverdine absorbance 405 nm; at 50 µM (top of the series). The method in brief: (§1)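 Assay system: P. aeruginosa ATCC 15692; quantity: final bacterial OD600 0.0000005; buffer or medium: succinate M9 medium, pH 7.0, with 2 µM iron chelator EDDHA; technique: absorbance at 405 nm reflecting pyoverdine production; timing: Bacteria-compound culture for 24–30 h at 37 °C, humidified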

Assay [2] relates to P. aeruginosa growth + EDDHA, pyoverdine absorbance 405 nm. The assay is described as above. The method in brief: as §1

Data on 39 molecules can be found in PubChem BioAssay AID624020 (Broad Institute, 2012).

Active and inactive are the calls of the source.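 Rule for the calls: active = fitted curve reaching 35% inhibition at both 405 and 600 nm absorbance, in duplicate, within twice the top valid dose; inactive = the rest, including signal rising instead of falling.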

As to `CCCCC(C#N)c1ccc(Cl)cc1F` (centres undefined), the activity change, negative = inhibition in assay [1] was 15.6% (inactive).

For the molecule `N#Cc1cccc(C(C#N)c2ccc(Cl)cc2F)n1` (centres undefined), in assay [1], the activity change, negative = inhibition is 7.99% (inactive).

On to `N#Cc1ccc(C(C#N)c2ccc(Cl)cc2Cl)nc1` (centres undefined), for which, in assay [1], the activity change, negative = inhibition was 4.54% (inactive).

Take `N#CC(c1cccc(C(F)(F)F)n1)c1ccc(Cl)cc1F` (centres undefined): the activity change, negative = inhibition in assay [1] is -4.42% (inactive).

As to `N#CC(c1ccc(C(F)(F)F)cc1)c1cccc(C(F)(F)F)n1` (centres undefined), in assay [1], the activity change, negative = inhibition was 20.5% (inactive).

As for `CCCCC(C#N)c1ccc(F)cc1` (centres undefined), in assay [1], the activity change, negative = inhibition is 8.04% (inactive).

Regarding `N#CC(c1ccc(Cl)cc1)c1ccc(C(F)(F)F)c(Cl)n1` (centres undefined), the activity change, negative = inhibition in assay [1] is -1.44% (inactive).

Consider `CCCCC(C#N)c1ccc(C(F)(F)F)cc1` (centres undefined), for which the activity change, negative = inhibition in assay [1] was 16.2% (inactive).

For `N#CC(c1ccc(Cl)cc1)c1ccc(C(F)(F)F)cn1` (centres undefined), the activity change, negative = inhibition in assay [1] is 8.01% (inactive).

Regarding `Cc1ccc(C(C#N)c2ccc(Cl)cc2)nc1` (centres undefined), in assay [1], the activity change, negative = inhibition was 7.58% (inactive).

Regarding `CCCC(C#N)c1ccc(Cl)cc1` (centres undefined), in assay [1], the activity change, negative = inhibition is -9% (inactive).

As to `N#CC(c1cccc(Cl)n1)c1ccc(Cl)cc1Cl` (centres undefined), the activity change, negative = inhibition in assay [1] was 0.286% (inactive).

Turning to `CCCCC(C#N)c1ccc(Cl)cc1Cl` (centres undefined), the activity change, negative = inhibition in assay [1] was 14.9% (inactive).

As to `Cc1ccc(C(C#N)c2ccc(Cl)cc2)nc1C#N` (centres undefined), the activity change, negative = inhibition in assay [1] was 5.29% (inactive).

Regarding `N#Cc1ccc(C(C#N)c2ccc(Cl)cc2)nc1` (centres undefined), the activity change, negative = inhibition in assay [1] is 5.84% (inactive).

With `CCCCC(C#N)c1ccccc1OC(F)(F)F` (centres undefined), the activity change, negative = inhibition in assay [1] was -1.21% (inactive).

Consider `N#CC(c1cccc(C(F)(F)F)n1)c1ccccc1OC(F)(F)F` (centres undefined), for which, in assay [1], the activity change, negative = inhibition was 7.17% (inactive).

In the case of `N#CC(c1ccc(Cl)cc1)c1ccc(Cl)cn1` (centres undefined), in assay [1], the activity change, negative = inhibition is -3.9% (inactive).

For the molecule `N#CC(c1ccc(Cl)cc1Cl)c1ncccc1Cl` (centres undefined), the activity change, negative = inhibition in assay [1] is 13% (inactive).

Consider `N#CC(c1ccc(C(F)(F)F)cc1)c1cccc(Cl)n1` (centres undefined), for which, in assay [1], the activity change, negative = inhibition is 17.5% (inactive).

In the case of `N#CC(c1ccc(C(F)(F)F)c(Cl)n1)c1ccccc1OC(F)(F)F` (centres undefined), the activity change, negative = inhibition in assay [1] is -1.95% (inactive).

Turning to `Cc1cccc(C(C#N)c2ccc(Cl)cc2)n1` (centres undefined), in assay [1], the activity change, negative = inhibition was 14% (inactive).

In the case of `N#CC(c1ccc(C(F)(F)F)c(Cl)n1)c1ccc(Cl)cc1Cl` (centres undefined), the AC35 in assay [2] is > 50 µM (inactive).

Turning to `N#Cc1cccc(C(C#N)c2ccccc2OC(F)(F)F)n1` (centres undefined), in assay [1], the activity change, negative = inhibition is 4.22% (inactive).

As to `COc1cccc(C(C#N)c2ccc(F)cc2)n1` (centres undefined), in assay [1], the activity change, negative = inhibition is 9.45% (inactive).

In the case of `Cc1ccc(C(C#N)c2ccc(F)cc2)nc1C#N` (centres undefined), the activity change, negative = inhibition in assay [1] is 4.87% (inactive).

`N#CC(c1ccc(F)cc1)c1cccc(C(F)(F)F)n1` (centres undefined): in assay [2], the AC35 is 44.8 µM.

Take `N#CC(c1cccc(Cl)n1)c1ccccc1OC(F)(F)F` (centres undefined): in assay [1], the activity change, negative = inhibition is -0.322% (inactive).

For `CC(C)CC(C#N)c1ccc(Cl)cc1` (centres undefined), the activity change, negative = inhibition in assay [1] is 3.56% (inactive).

Consider `N#CC(c1ccc(C(F)(F)F)c(Cl)n1)c1ccc(Cl)cc1F` (centres undefined), for which the activity change, negative = inhibition in assay [1] was 2.37% (inactive).

Regarding `N#CC(CC1CC1)c1ccc(Cl)cc1` (centres undefined), the activity change, negative = inhibition in assay [1] is 3.25% (inactive).

Turning to `N#CC(c1ccc(Cl)cc1)c1cccc(Cl)n1` (centres undefined), in assay [2], the AC35 is 33.5 µM.

With `CCCCC(C#N)c1ccc(Cl)cc1` (centres undefined), the activity change, negative = inhibition in assay [1] is -10.7% (inactive).

Regarding `Cc1ccc(C(C#N)c2ccccc2OC(F)(F)F)nc1C#N` (centres undefined), the activity change, negative = inhibition in assay [1] was 9.74% (inactive).

In the case of `N#CC(c1ccc(C(F)(F)F)cc1)c1ccc(C(F)(F)F)c(Cl)n1` (centres undefined), the activity change, negative = inhibition in assay [1] was 20.8% (inactive).

On to `N#Cc1cccc(C(C#N)c2ccc(Cl)cc2Cl)n1` (centres undefined), for which the activity change, negative = inhibition in assay [1] is -0.74% (inactive).

For the molecule `N#CC(c1ccc(Cl)cc1)c1cccc(C(F)(F)F)n1` (centres undefined), the AC35 in assay [2] was 16.8 µM.

Consider `N#Cc1cccc(C(C#N)c2ccc(Cl)cc2)n1` (centres undefined), for which the activity change, negative = inhibition in assay [1] is 3.83% (inactive).

In the case of `CC(C#N)(c1ccc(Cl)cc1)c1ccc(C(F)(F)F)cn1` (centres undefined), the activity change, negative = inhibition in assay [1] is 9.6% (inactive).
